Assay outcomes deposited in PubChem by several laboratories.
L major viab – Leishmania major promastigote growth inhibition, primary screen | Leishmania major promastigotes, resazurin fluorescence viability | inhibition, % at 10 µM | actives 9% (n = 200,000) | AID 1063, 2008;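 further: promastigotes grown with compound for 44 hours at 28 °C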
CHOP inh – inhibitors of CHOP promoter induction, primary screen, cell-based, unfolded protein response, luciferase reporter; CHO-K1 CHOP-promoter luciferase, tunicamycin-induced, 15-18 h; inhibition, % at 10 µM; actives 3.8% (n = 220,000);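 active means compounds that reduced the stress-induced luciferase reporter signal by more than about 70% of percent inhibition, limit read from the data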
Rad51 HR inh – human RAD51 strand exchange inhibitors, primary screen, biochemical, fluorescence; DNA repair protein RAD51 homolog 1 (Homo sapiens), Q06609; hRad51 DNA strand exchange, fluorescence dequenching; inhibition, % at 10 µM; actives 0.085% (n = 200,000); AID 1385, 2008;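 active means inhibition above 40% at the single screening dose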
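System: hRad51 filaments on single-stranded DNA; reagent: Fluorescein- and BHQ1-tagged 47-mer duplex; compound dosing: one concentration, 10 µM final; timing: filaments 15 min 37 °C, then compound 30 min; measured by: fluorescein emission 520 nm, excitation 485 nm; benchmarks: per-plate controls and blanks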
Wee1 stabilizer – Wee1 degradation inhibitors, primary screen, cell-based, HeLa, Wee1K328M-luciferase, luminescence | Wee1-like protein kinase (Homo sapiens), P30291 | HeLa Luc-Wee1K328M stability; 100% = proteasome inhibitor MG132 effect | reporter increase, % at 5 µM | actives 1.2% (n = 220,000) | AID 1321, 2008;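 active means activation above the mean of all tested compounds plus 3 SD, set per screening run, cut at about 8.8% in these data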;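 further: cells exposed to compound for 20 h before luminescence read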
PKD1 kinase inh – inhibitors of human PKD1 kinase, biochemical, fluorescence polarization | actives 0.056% (n = 200,000) | Serine/threonine-protein kinase D1 (Homo sapiens), Q15139 | PKD1 kinase fluorescence polarization assay | inhibition, % (concentration not given with the values)
Arbovirus anti – antivirals against arbovirus infection, primary screen, cell-based, full library, 10K replicate subset | inhibition, % at 10 µM | arbovirus infection cell-based antiviral screen | AID 1251, 2008 | actives 0.37% (n = 200,000); in the data active means inhibition above about 30%
CHOP inh conf – retest of CHOP induction inhibitors, confirmation, cell-based. shares compounds with CHOP inh. CHO-CHOP promoter luciferase reporter, tunicamycin-induced, luminescence. inhibition, % at 10 µM. actives 45% (n = 2,100);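 active means mean of three repeat readings of reporter signal inhibition above a set limit, cut at about 70% in these data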
Large screens that a line does not name were inactive (follow-up assays come after a bar, where shown). Most compounds without a hit are left out; they make up all but 12% or so of the library. Unless noted, no stated cut-off is given here; in the data, active means inhibition above about 50%; inactive means the rest.

O=C(CSc1nnc(SCc2cccc3ccccc23)s1)N=Nc1c(O)[nH]c2ccccc12	CHOP inh 97 | CHOP inh conf inactive
Cc1cc[n+](-c2ccccc2)c2ccccc12	none
CSc1nn2c(C(F)(F)F)cc(C(F)(F)F)nc2c1C(N)=O	none (no result: L major viab, PKD1 kinase inh, Arbovirus anti)
CCn1cc(C(C)NC(=O)Nc2ccccc2C(=O)OC)c(C)n1 (stereo unspecified)	none
COc1cc(/C=C(/C#N)c2nc3ccccc3[nH]2)ccc1OCC(=O)Nc1ccccc1C(C)C	CHOP inh 108 | CHOP inh conf 116
CCn1cc(C(=O)N2CCN(c3ccccc3F)CC2)c(=O)c2ccc(C)nc21	none (no result: Rad51 HR inh)
CC1CCN(S(=O)(=O)c2ccc(C(=O)Nc3sccc3C(N)=O)cc2)CC1	CHOP inh 97 | CHOP inh conf inactive
CCCN1CCC(=NNc2ccc(S(N)(=O)=O)cc2[N+](=O)[O-])CC1	none
Clc1ccccc1/C=N/NC1=Nc2cccc3cccc1c23	CHOP inh 98 | CHOP inh conf inactive
COc1ccccc1C(=O)Oc1ccc(C(C)C)cc1	CHOP inh 99 | CHOP inh conf 118
Clc1ccc(Cn2nnc(-c3ccccc3)n2)cc1	none
Cc1ccc(-c2[nH]ncc2/C=N/n2c(COc3ccccc3C)nc3ccccc3c2=O)cc1	L major viab 75, CHOP inh 100 | CHOP inh conf inactive
CN(CCCC(=O)NC1CC(C)(C)NC(C)(C)C1)S(=O)(=O)c1ccc([N+](=O)[O-])cc1	none
Cc1oc(-c2cc(F)cc(F)c2)nc1CN1CCSCC1	none
Cc1ccc(-c2nn(CC(=O)NCc3cc(-c4nn(C)c(=O)c5ccccc45)ccc3C)c(=O)c3ccccc23)cc1	CHOP inh 106 (no result: Rad51 HR inh) | CHOP inh conf 93
O=S(=O)(N/N=C/c1cccnc1)c1ccc(Cl)c(Cl)c1	none (no result: L major viab, PKD1 kinase inh, Arbovirus anti)
O=C1CC(NC(=O)C(F)(F)F)=NN1c1ccccc1	none
CCCOc1ccccc1/C=C(\C#N)C(=O)Nc1cccnc1	none (no result: L major viab, PKD1 kinase inh, Arbovirus anti)
CN(C)C(=O)C12CCC(C)(C(=O)C1Br)C2(C)C (stereo unspecified)	none (no result: L major viab, PKD1 kinase inh, Arbovirus anti)
CCOc1ccc(/C=C2\SC(=O)N(c3ccc(O)cc3)C2=O)cc1OC	CHOP inh 105 (no result: L major viab, PKD1 kinase inh, Arbovirus anti) | CHOP inh conf inactive
CCC(CC)C(=O)c1c[nH]c(C(=O)N2CCN(c3ccccc3)CC2)c1	none
CCOC(=O)c1cccc(NC(=O)CSc2nnc(COc3ccccc3C)o2)c1	CHOP inh 108 | CHOP inh conf inactive
Cc1cc(C)cc(Oc2ccccc2C=O)c1	CHOP inh 99 | CHOP inh conf inactive
COc1ccc2cc(C(=O)N/N=C/c3sc4ccccc4c3O)ccc2c1	CHOP inh 97 | CHOP inh conf inactive
Cn1ccc(C(=O)Oc2ccc(C(=O)Nc3ccc(F)cc3F)cc2)n1	none
COc1ccc(NC(=O)c2cc3c(=O)n(C)c4ccccc4c3n2C)cc1Cl	CHOP inh 101 (no result: L major viab, PKD1 kinase inh, Arbovirus anti) | CHOP inh conf inactive
CCOc1ccc(-c2nnc(SCC(=O)Nc3ccc4c(c3)c3ccccc3n4CC)n2N)cc1	CHOP inh 98 | CHOP inh conf inactive
COc1ccc(/C=C2\SC(=N)N(c3ccc(F)cc3)C2=O)cc1OC	CHOP inh 102 | CHOP inh conf inactive
O=[N+]([O-])c1ccc(N2CCN(c3ccccc3O)CC2)c(Cl)c1	CHOP inh 96 | CHOP inh conf inactive
COc1ccc(N2CC(C(=O)OC(C)C(=O)c3ccccc3)CC2=O)cc1 (stereo unspecified)	none
Cc1c(NS(C)(=O)=O)cccc1-c1nc2cccnc2s1	none (no result: L major viab, Rad51 HR inh, PKD1 kinase inh, Arbovirus anti)
CCOc1cc(C(=O)CSc2nnc(CNc3ccc(Cl)cc3)o2)ccc1NC(=O)CC	CHOP inh 105 | CHOP inh conf 112
CCN=C1S/C(=C\c2cc(OCC)c(O)cc2Br)C(=O)N1CC	CHOP inh 108 (no result: Rad51 HR inh) | CHOP inh conf inactive
O=C(NC1CCCCC1)C(c1ccncc1)N(Cc1ccc2c(c1)OCO2)C(=O)c1cnsn1 (stereo unspecified)	none
